# Reference: ChEMBL document CHEMBL5653605, “Reduced VEGF production, angiogenesis, and vascular regrowth contribute to the antitumor properties of dual mTORC1/mTORC2 inhibitors” (Cancer Res, 2011)
# Calls of active or inactive are those of the source.
# Columns and labels:
# [1] = system: Pancreatic islet cell carcinoma; experiment: Antivascular activity against pancreatic islet cell carcinoma in RIP-Tag2 mouse assessed as reduction in CD31-positive tumor blood vessels at 200 mg/kg, po qd administered via gavage and measured after 7 days by immunohistochemical staining based fluorescence microscopic analysis relative to control; assay type: functional; set-up: scale not given: the % may be the effect or the level left; conditions: time 7 day
# Procedure, shortened: (§1)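 For 7 days, RIP-Tag2 mice, 9–10 weeks old, received 75 mg/kg gavage BID, 200 mg/kg gavage QD, or 20 mg/kg ip QD. Perfusion-fixed tumors cut at 60–80 µm and stained for CD31 and type IV collagen basement membrane. Vessel area density from fluorescence images with threshold 30–50; sprouts and empty basement membrane sleeves examined by confocal microscopy. 3–8 mice/group; ANOVA, Fisher PLSD.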
# [2] = system: Pancreatic islet cell carcinoma; experiment: Antivascular activity against pancreatic islet cell carcinoma in RIP-Tag2 mouse assessed as appearance of empty basement membrane sleeves at 200 mg/kg, po qd administered via gavage and measured after 7 days by immunohistochemical staining based fluorescence microscopic analysis; assay type: functional, organism-based; conditions: time 7.0 day; procedure, shortened: as §1
# [3] = system: Pancreatic islet cell carcinoma; experiment: Antivascular activity against pancreatic islet cell carcinoma in RIP-Tag2 mouse assessed as reduction in vascular sprouts at 200 mg/kg, po qd administered via gavage and measured after 7 days by immunohistochemical staining based fluorescence microscopic analysis relative to control; assay type: functional; set-up: scale not given: the % may be the effect or the level left; conditions: time 7 day; procedure, shortened: as §1
# [4] = system: Pancreatic islet cell carcinoma; experiment: (§2) Antivascular activity in pancreatic islet cell carcinoma in RIP-Tag2 mouse assessed as reduction in intratumoral hemorrhage by measuring reduction in TER-119 immunoreactivity at 200 mg/kg, po qd administered via gavage and measured after 7 days by confocal microscopic analysis relative to control; assay type: functional; set-up: scale not given: the % may be the effect or the level left; conditions: time 7 day
# Procedure, shortened: (§3)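 Regrowth design in 10-week-old RIP-Tag2 mice: OSI-930 200 mg/kg gavage QD for 7 days, then 4 days of vehicle, 75 mg/kg gavage BID, or 20 mg/kg ip QD; controls received vehicle for 11 days. Perfusion-fixed sections stained for CD31 for vessel density or for the erythrocyte marker TER-119, quantified by confocal microscopy. 3–8 mice/group; ANOVA, Fisher PLSD.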
# [5] = system: Pancreatic islet cell carcinoma; experiment: as §2, with “gavage for 7 days followed by cessation” for “gavage”, “4” for “7”; assay type: functional; set-up: scale not given: the % may be the effect or the level left; conditions: time 7 day; procedure, shortened: as §3
# [6] = system: Pancreatic islet cell carcinoma; experiment: Additive antitumor activity in pancreatic islet cell carcinoma in RIP-Tag2 mouse assessed as reduction in proliferation by measuring reduction in phospho-histone H3 level at 100 mg/kg, po qd administered via gavage for 4 days in presence of OXA-01 by immunohistochemistry analysis; assay type: functional, organism-based; conditions: time 4.0 day
# Procedure, shortened: (§4)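 Perfusion-fixed tumor sections (60–80 µm) stained for phospho-histone H3 (proliferation) or activated caspase-3 (apoptosis) and quantified from confocal images. 3–8 mice/group; ANOVA, Fisher PLSD.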
# [7] = system: Pancreatic islet cell carcinoma; experiment: Additive antitumor activity in pancreatic islet cell carcinoma in RIP-Tag2 mouse assessed as induction of apoptosis by measuring increase in activated caspase-3 level at 100 mg/kg, po qd administered via gavage for 4 days in presence of OXA-01 by immunohistochemistry analysis relative to control; assay type: functional; conditions: time 4 day; procedure, shortened: as §4
# [8] = system: Pancreatic islet cell carcinoma; experiment: Antitumor activity in pancreatic islet cell carcinoma in RIP-Tag2 mouse assessed as induction of apoptosis by measuring increase in activated caspase-3 level at 100 mg/kg, po qd administered via gavage for 4 days in presence of rapamycin by immunohistochemistry analysis; assay type: functional, organism-based; conditions: time 4.0 day; procedure, shortened: as §4
# [9] = target: Vascular endothelial growth factor receptor 2 (Homo sapiens, UniProt P35968)
# [10] = target: RAC-alpha serine/threonine-protein kinase (Homo sapiens) (UniProt P31749); experiment: Inhibition of AKT phosphorylation at Ser 473 site in serum deprived/insulin stimulated human OVCAR-3 cells harboring PTEN and wild type PI3K at 0.001 to 10 uM preincubated for 2 hrs followed by insulin stimulation and measured immediately by Western blot analysis; assay type: cell-based; conditions: dose 0.001-10 µM
# [11] = target: Proline-rich AKT1 substrate 1 (Homo sapiens) (UniProt Q96B36); experiment: Inhibition of PRAS40 phosphorylation at Ser 246 residue in serum deprived/insulin stimulated human OVCAR-3 cells harboring PTEN and wild type PI3K at 0.001 to 10 uM preincubated for 2 hrs followed by insulin stimulation and measured immediately by Western blot analysis; assay type: cell-based; conditions: dose 0.001-10 µM
# [12] = target: Eukaryotic translation initiation factor 4E-binding protein 1 (Homo sapiens) (UniProt Q13541); experiment: Inhibition of 4E-BP1 phosphorylation at Ser 37/46 residues in serum deprived/insulin stimulated human OVCAR-3 cells harboring PTEN and wild type PI3K at 0.001 to 10 uM preincubated for 2 hrs followed by insulin stimulation and measured immediately by Western blot analysis; assay type: cell-based; conditions: dose 0.001-10 µM
# OVCAR-3 [13] = experiment: (§5) Inhibition of S6K phosphorylation at 235/236 residues in serum deprived/insulin stimulated human OVCAR-3 cells harboring PTEN and wild type PI3K at 0.001 to 10 uM preincubated for 2 hrs followed by insulin stimulation and measured immediately by Western blot analysis; assay type: cell-based; conditions: dose 0.001-10 µM
# OVCAR-3 [14] = experiment: as §5, with “S6K” for “S6K phosphorylation”, “PI3K assessed as inhibition of s6 substrate phosphorylation at […] residue” for “PI3K”; assay type: cell-based; conditions: dose 0.001-10 µM
# Mus musculus [15] = experiment: In vivo inhibition of S6 phosphorylation at 235/236 residues in nu/nu CD-1 mouse xenografted with human GEO cells at 20 mg/kg administered for 12 days and measured 2 to 24 hrs post last dose by Western blot analysis; assay type: functional, organism-based; conditions: time 290-312 hrs
# Procedure, shortened: (§6)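 GEO s.c. xenografts in nu/nu CD-1 mice; 20 mg/kg for 12 days; tumors snap-frozen at 2, 8, 24 h, lysed in Triton X-100/HEPES pH 7.4 buffer with phosphatase inhibitors; phospho and total 4E-BP1 (37/46) or S6 (235/236) by Western blot; n=2.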
# Mus musculus [16] = experiment: In vivo inhibition of 4E-BP1 phosphorylation at Ser37/46 residues in nu/nu CD-1 mouse xenografted with human GEO cells at 20 mg/kg administered for 12 days and measured 2 to 24 hrs post last dose by Western blot analysis; assay type: functional, organism-based; conditions: time 290-312 hrs; procedure, shortened: as §6
# Mus musculus [17] = experiment: In vivo inhibition of AKT phosphorylation in RIP-Tag2 mouse with pancreatic islet cell carcinoma 20 mg/kg, ip qd measured after 7 days by immunohistochemistry; assay type: functional, organism-based; conditions: time 7.0 day
# Procedure, shortened: (§7)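 RIP-Tag2 mice, 9–10 weeks old, given 20 mg/kg QD ip for 7 days; perfusion-fixed, 60–80 µm tumor sections immunostained for phospho-4E-BP1, phospho-Akt or phospho-S6K together with CD31; fluorescence/confocal imaging; 3–8 mice per group.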
# Mus musculus [18] = experiment: In vivo inhibition of 4E-BP1 phosphorylation in RIP-Tag2 mouse with pancreatic islet cell carcinoma 20 mg/kg, ip qd measured after 7 days by immunohistochemistry; assay type: functional, organism-based; conditions: time 7.0 day; procedure, shortened: as §7
# Mus musculus [19] = experiment: In vivo inhibition of S6K phosphorylation in RIP-Tag2 mouse with pancreatic islet cell carcinoma 20 mg/kg, ip qd measured after 7 days by immunohistochemistry analysis; assay type: functional, organism-based; conditions: time 7.0 day; procedure, shortened: as §7
# [20] = system: Pancreatic islet cell carcinoma; experiment: Antitumor activity against pancreatic islet cell carcinoma in RIP-Tag2 mouse assessed as reduction in VEGF production by measuring reduction in fluorescence in entire tumor at 20 mg/kg, ip qd measured after 7 days by immunohistochemical staining based confocal microscopic analysis relative to control; assay type: functional; set-up: scale not given: the % may be the effect or the level left; conditions: time 7 day
# Procedure, shortened: (§8)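 Treatment began in RIP-Tag2 mice at 9–10 weeks: 75 mg/kg gavage BID for 1, 4 or 7 days, or 20 mg/kg ip QD for 7 days; vehicle Labrifil or water. Tissue fixed by vascular perfusion and 60–80 µm sections stained for VEGF with CD31. VEGF fluorescence intensity measured over whole tumor, tumor cells, or tumor vessels. 3–8 mice/group; ANOVA, Fisher PLSD.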
# [21] = system: Pancreatic islet cell carcinoma; experiment: (§9) Antitumor activity against pancreatic islet cell carcinoma in RIP-Tag2 mouse assessed as reduction in VEGF production by measuring reduction in tumor cell associated fluorescence intensity at 20 mg/kg, ip qd measured after 7 days by immunohistochemical staining based confocal microscopic analysis relative to control; assay type: functional; set-up: scale not given: the % may be the effect or the level left; conditions: time 7 day; procedure, shortened: as §8
# [22] = system: Pancreatic islet cell carcinoma; experiment: as §9, with “tumor vessels” for “tumor cell”; assay type: functional; set-up: scale not given: the % may be the effect or the level left; conditions: time 7 day; procedure, shortened: as §8
# [23] = system: Pancreatic islet cell carcinoma; experiment: Antitumor activity against pancreatic islet cell carcinoma in RIP-Tag2 mouse assessed as reduction in VEGF-A expression at 20 mg/kg, ip qd measured after 7 days by immunoprecipitation based densitometric analysis; assay type: functional, organism-based; conditions: time 7.0 day
# Procedure, shortened: (§10)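 VEGF in tumor lysates from treated RIP-Tag2 mice (9–10 weeks old at start; 75 mg/kg gavage BID or 20 mg/kg ip QD) measured with mouse angiogenesis antibody arrays, read as pixel density. 3–8 mice/group, SEM; ANOVA with Fisher PLSD.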
# [24] = system: Pancreatic islet cell carcinoma; experiment: Antitumor activity against pancreatic islet cell carcinoma in RIP-Tag2 mouse assessed as reduction in VEGF-B expression at 20 mg/kg, ip qd measured after 7 days by immunoprecipitation based densitometric analysis; assay type: functional, organism-based; conditions: time 7.0 day; procedure, shortened: as §10
# [25] = system: Pancreatic islet cell carcinoma; experiment: Antivascular activity against pancreatic islet cell carcinoma in RIP-Tag2 mouse assessed as reduction in CD31-positive tumor blood vessels at 20 mg/kg, ip qd measured after 7 days by immunohistochemical staining based fluorescence microscopic analysis; assay type: functional, organism-based; conditions: time 7.0 day; procedure, shortened: as §1
# [26] = system: Pancreatic islet cell carcinoma; experiment: Antivascular activity against pancreatic islet cell carcinoma in RIP-Tag2 mouse assessed as appearance of empty basement membrane sleeves at 20 mg/kg, ip qd measured after 7 days by immunohistochemical staining based confocal microscopic analysis; assay type: functional, organism-based; conditions: time 7.0 day; procedure, shortened: as §1
# [27] = system: Pancreatic islet cell carcinoma; experiment: Antivascular activity against pancreatic islet cell carcinoma in RIP-Tag2 mouse assessed as reduction in vascular sprouts at 20 mg/kg, ip qd measured after 7 days by immunohistochemical staining based fluorescence microscopic analysis relative to control; assay type: functional; set-up: scale not given: the % may be the effect or the level left; conditions: time 7 day; procedure, shortened: as §1
# [28] = system: Pancreatic islet cell carcinoma; experiment: Antivascular activity in pancreatic islet cell carcinoma in RIP-Tag2 mouse assessed as suppression of tumor regrowth by measuring reduction in vessel density at 20 mg/kg, ip qd pretreated with OSI-930 for 7 days at 200 mg/kg, po followed by compound administration and measured after 4 days (reference value: 18%); assay type: functional; set-up: scale not given: the % may be the effect or the level left; conditions: time 4 day; procedure, shortened: as §3
# [29] = system: Pancreatic islet cell carcinoma; experiment: Antivascular activity in pancreatic islet cell carcinoma in RIP-Tag2 mouse assessed as reduction in intratumoral hemorrhage by measuring reduction in TER-119 immunoreactivity at 20 mg/kg, ip qd pretreated with OSI-930 for 7 days at 200 mg/kg, po followed by compound administration and measured after 4 days by confocal microscopic analysis relative to control; assay type: functional; set-up: scale not given: the % may be the effect or the level left; conditions: time 4 day; procedure, shortened: as §3
# [30] = system: Pancreatic islet cell carcinoma; experiment: Antitumor activity in pancreatic islet cell carcinoma in RIP-Tag2 mouse assessed as induction of apoptosis by measuring increase in activated caspase-3 level at 20 mg/kg, ip qd […] for 4 days in presence of OSI-930 by immunohistochemistry analysis; assay type: functional, organism-based; conditions: time 4.0 day; procedure, shortened: as §4
# Chain of Eukaryotic translation initiation factor 4E-binding protein 1 (Homo sapiens) (Q13541 whole entry): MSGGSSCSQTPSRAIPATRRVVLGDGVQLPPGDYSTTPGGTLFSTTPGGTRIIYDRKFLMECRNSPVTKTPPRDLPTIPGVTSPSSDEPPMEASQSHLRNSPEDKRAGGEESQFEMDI
# Chain of Vascular endothelial growth factor receptor 2 (P35968 whole entry): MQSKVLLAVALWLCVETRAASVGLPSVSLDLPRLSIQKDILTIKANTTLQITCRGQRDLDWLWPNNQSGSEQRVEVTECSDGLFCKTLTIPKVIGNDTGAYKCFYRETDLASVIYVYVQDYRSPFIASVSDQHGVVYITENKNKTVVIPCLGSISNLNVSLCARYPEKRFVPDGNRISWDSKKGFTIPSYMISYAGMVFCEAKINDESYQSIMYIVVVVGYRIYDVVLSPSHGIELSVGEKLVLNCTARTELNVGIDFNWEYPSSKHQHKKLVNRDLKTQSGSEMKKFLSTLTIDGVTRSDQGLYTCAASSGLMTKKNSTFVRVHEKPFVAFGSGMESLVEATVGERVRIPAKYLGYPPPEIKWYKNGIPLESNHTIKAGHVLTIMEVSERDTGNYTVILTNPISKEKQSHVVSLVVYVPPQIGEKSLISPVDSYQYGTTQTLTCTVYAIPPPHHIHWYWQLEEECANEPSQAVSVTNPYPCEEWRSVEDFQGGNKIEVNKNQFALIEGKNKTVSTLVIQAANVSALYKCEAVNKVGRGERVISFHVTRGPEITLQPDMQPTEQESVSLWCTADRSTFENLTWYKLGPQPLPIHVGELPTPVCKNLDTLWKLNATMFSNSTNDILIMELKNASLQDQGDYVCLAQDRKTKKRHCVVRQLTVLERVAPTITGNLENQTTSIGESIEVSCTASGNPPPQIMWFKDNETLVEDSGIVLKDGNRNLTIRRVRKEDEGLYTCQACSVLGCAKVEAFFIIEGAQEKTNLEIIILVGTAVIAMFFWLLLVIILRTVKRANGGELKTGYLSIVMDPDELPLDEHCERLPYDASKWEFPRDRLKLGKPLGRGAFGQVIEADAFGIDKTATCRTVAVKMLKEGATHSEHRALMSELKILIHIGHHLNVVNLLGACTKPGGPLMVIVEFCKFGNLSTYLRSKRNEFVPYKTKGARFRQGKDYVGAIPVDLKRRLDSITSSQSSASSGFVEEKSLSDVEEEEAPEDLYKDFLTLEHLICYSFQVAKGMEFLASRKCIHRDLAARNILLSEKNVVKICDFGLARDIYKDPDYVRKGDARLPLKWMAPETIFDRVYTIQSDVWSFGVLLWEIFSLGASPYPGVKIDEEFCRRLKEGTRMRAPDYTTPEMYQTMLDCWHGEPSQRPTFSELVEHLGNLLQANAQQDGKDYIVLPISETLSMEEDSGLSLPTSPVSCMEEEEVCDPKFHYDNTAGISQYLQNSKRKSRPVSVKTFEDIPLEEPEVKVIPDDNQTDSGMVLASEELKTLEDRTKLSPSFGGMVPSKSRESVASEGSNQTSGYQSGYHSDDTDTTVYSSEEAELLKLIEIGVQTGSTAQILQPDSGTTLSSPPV
# Chain of RAC-alpha serine/threonine-protein kinase (Homo sapiens) (P31749 whole entry): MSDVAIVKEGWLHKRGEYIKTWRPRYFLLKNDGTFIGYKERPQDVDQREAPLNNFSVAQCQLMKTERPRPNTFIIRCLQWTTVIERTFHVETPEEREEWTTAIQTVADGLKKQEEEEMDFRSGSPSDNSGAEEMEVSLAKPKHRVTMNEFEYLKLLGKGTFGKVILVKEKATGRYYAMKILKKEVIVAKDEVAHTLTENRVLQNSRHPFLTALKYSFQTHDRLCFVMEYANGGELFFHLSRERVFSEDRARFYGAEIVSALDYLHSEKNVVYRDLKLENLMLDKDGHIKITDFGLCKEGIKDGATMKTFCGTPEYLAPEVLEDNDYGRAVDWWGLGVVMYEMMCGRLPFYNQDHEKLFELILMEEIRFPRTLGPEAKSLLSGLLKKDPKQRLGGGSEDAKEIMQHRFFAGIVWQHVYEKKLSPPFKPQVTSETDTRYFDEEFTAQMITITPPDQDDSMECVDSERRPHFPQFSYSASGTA
structure (smiles),measurement,setting,value
O=C(Nc1ccc(OC(F)(F)F)cc1)c1sccc1NCc1ccnc2ccccc12 [OSI-930],Activity,[1],61%
same,Activity,[2],Active
same,Activity,[3],61%
same,Activity,[4],72%
same,Activity,[5],28%
same,Activity,[6],Active
same,Activity,[7],700%
same,Activity,[8],inactive
same,IC50,[9],9 nM
CO[C@H]1C[C@@H]2CC[C@@H](C)[C@@](O)(O2)C(=O)C(=O)N2CCCC[C@H]2C(=O)O[C@H]([C@H](C)C[C@@H]2CC[C@@H](O)[C@H](OC)C2)CC(=O)[C@H](C)/C=C(\C)[C@@H](O)[C@@H](OC)C(=O)[C@H](C)C[C@H](C)/C=C/C=C/C=C/1C [SIROLIMUS],inhibition,[10],inactive
same,inhibition,[11],inactive
same,inhibition,[12],inactive
same,inhibition,OVCAR-3 [13],Active
same,inhibition,OVCAR-3 [14],Active
same,inhibition,Mus musculus [15],Active
same,inhibition,Mus musculus [16],Active
same,inhibition,Mus musculus [17],inactive
same,inhibition,Mus musculus [18],inactive
same,inhibition,Mus musculus [19],Active
same,Activity,[20],21%
same,Activity,[21],34%
same,Activity,[22],20%
same,Activity,[23],inactive
same,Activity,[24],inactive
same,Activity,[25],inactive
same,Activity,[26],inactive
same,Activity,[27],21%
same,Activity,[28],15%
same,Activity,[29],48%
same,Activity,[30],inactive
